Mdm2 MdmX PPI: human Mdm2/MdmX binding inhibition; O15151+Q00987; SaOS-2 split-luciferase Mdm2/MdmX complementation, luminescence; inhibition, % at 8 µM; hit rate 3% among 330,000; AID 485346;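 active means inhibition of at least 50% at 8 µM in the primary screen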
Target sequence (O15151 whole entry, looked up): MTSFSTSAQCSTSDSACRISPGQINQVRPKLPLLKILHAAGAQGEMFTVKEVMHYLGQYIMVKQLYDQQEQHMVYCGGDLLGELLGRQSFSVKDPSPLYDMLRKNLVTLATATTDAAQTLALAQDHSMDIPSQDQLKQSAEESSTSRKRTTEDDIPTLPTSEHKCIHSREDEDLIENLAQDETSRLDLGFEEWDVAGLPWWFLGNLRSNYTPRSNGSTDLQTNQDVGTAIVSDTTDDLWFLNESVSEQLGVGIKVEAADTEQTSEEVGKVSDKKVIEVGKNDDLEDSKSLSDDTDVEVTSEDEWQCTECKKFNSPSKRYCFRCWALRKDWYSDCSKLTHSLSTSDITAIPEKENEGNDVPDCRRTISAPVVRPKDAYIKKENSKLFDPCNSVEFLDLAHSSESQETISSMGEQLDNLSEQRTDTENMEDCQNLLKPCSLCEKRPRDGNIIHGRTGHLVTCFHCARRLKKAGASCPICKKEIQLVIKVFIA
Target sequence (Q00987 whole entry, looked up): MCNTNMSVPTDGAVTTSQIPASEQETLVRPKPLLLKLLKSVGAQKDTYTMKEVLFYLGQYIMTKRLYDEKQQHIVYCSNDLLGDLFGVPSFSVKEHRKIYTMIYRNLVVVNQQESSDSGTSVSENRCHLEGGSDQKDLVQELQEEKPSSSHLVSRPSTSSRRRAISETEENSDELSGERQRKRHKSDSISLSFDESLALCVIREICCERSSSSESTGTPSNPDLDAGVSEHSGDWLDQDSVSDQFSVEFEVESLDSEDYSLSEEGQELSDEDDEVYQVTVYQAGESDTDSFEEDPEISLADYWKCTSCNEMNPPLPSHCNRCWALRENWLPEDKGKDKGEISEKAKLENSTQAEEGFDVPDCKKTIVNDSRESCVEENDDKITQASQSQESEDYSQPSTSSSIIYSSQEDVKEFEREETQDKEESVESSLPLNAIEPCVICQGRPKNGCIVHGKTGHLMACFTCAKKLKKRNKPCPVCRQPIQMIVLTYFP
CSC inhib: cancer stem cell inhibition. cancer stem cell-like cells viability, luminescence. inhibition, % at 7.5 µM. hit rate 1.1% among 300,000. AID 2717; in the data active means inhibition above about 75%; tested in HMLE shEcad cells
T cruzi repl: T. cruzi replication inhibition. T. cruzi beta-gal in NIH3T3, luminescence, 90 h. inhibition, % (concentration not given with the values). hit rate 1.4% among 300,000;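 active means mean inhibition across valid replicates above about 55%, limit read from the data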;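 further: signal also drops with host cell toxicity which is not excluded here; 0% = plate median of DMSO wells and 100% = zero luminescence signal; higher percent means less beta-gal luminescence so fewer parasites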
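Test system: β-gal T. cruzi (Tulahuen C4) inside NIH/3T3 cells / Quantity: 5,000 cells/well / Measured by: luminescence from GalScreen with 0.05% NP40, read after 60 min / Medium: DMEM plus 2% FBS / Measure: parasite load inhibition, % / Reagent: Tulahuen C4 trypomastigotes, 5000/well / Schedule: co-culture of at least 90 h after 3 h attachment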
aSyn 5UTR inh: 5' untranslated region of α-synuclein, MLPCN primary screen; inhibition, % (tested at 7.5 µM); alpha-synuclein 5'UTR reporter, inhibitor activity; hit rate 0.82% among 300,000; in the data active means inhibition above about 60%;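 further: H4 neuroglioblastoma cells stably carrying SNCA 5'UTR luciferase fusion; 0% = DMSO wells and 100% = positive control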
SKKanGAS inh: SKKanGAS growth inhibition; S. pyogenes SKKanGAS, kanamycin growth, BacTiter-Glo, 6 h; inhibition, % at 7.5 µM; hit rate 1.3% among 300,000;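 active means mean replicate score, as percent of positive control median, at least 50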;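 further: strain carries kanamycin resistance gene driven by streptokinase promoter and grows in 40 µg/ml kanamycin; loss of luminescence reflects streptokinase promoter inhibition or plain growth inhibition; 0% = median of DMSO wells and 100% = positive control at its reference dose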
Mdm2 MdmX conf: human Mdm2/MdmX binding inhibition, confirmed | shares compounds with Mdm2 MdmX PPI | luminescent assay | inhibition, % at 8 µM | hit rate 55% among 10,000 | AID 489028; in the data active means inhibition above about 40%
Full FLuc ctr: inhibits full-length luciferase, flagging false Mdm2/MdmX hits | hit rate 77% among 6,200 | shares compounds with Mdm2 MdmX PPI | inhibition, % at 8 µM | SaOS-2 full-length luciferase counterscreen, luminescence | AID 504607;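 active means mean inhibition at 8 µM reaching about 37%, which flags the compound as non-specific, limit read from the data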;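 further: p53-null SaOS-2 cells with luciferase driven by a doxycycline-inducible promoter; compound on cells about two nights before reading with doxycycline added after day one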
Active calls of the source: *; . = no result shown. Most compounds without a hit are left out; they make up all but 5.4% or so of the library.

SMILES | Mdm2 MdmX PPI | CSC inhib | T cruzi repl | aSyn 5UTR inh | SKKanGAS inh | Mdm2 MdmX conf | others
C/C(=N\NC(=O)c1cccc2ccccc12)c1ccccn1 | 96* | . | 64* | 60 | 79* | 38 | Full FLuc ctr=30
CCC(C)[C@H]1CN=C(N)N1CCc1cc(C(F)(F)F)cc(C(F)(F)F)c1 (stereo partly specified) | 60* | 14 | 16 | -6 | 6 | 29
COc1cc(OC)cc(C(=O)Nc2ccc(N3CCN(C(=O)c4cccs4)CC3)cc2)c1 | 63* | 14 | 26 | -180 | 9 | 70* | Full FLuc ctr=69*
OC1COC(O)C(O)C1O (stereo unspecified) | -7 | -8 | 2 | 5 | 1 | .
Cc1noc(C)c1NC(=O)N(C)C[C@H]1Oc2c(NC(=O)Nc3ccc4c(c3)OCO4)cccc2C(=O)N([C@H](C)CO)C[C@@H]1C | 15 | . | . | . | . | .
Cn1c(CCN2CCOCC2)nc2cc(NC(=O)c3cccs3)ccc21 | 18 | 5 | -6 | 18 | -2 | .
C[C@H](NC(=O)C1CCN(C(=O)[C@H](Cc2ccccc2)NC(=O)OC(C)(C)C)CC1)C(=O)O | 27 | 6 | -6 | -7 | -1 | .
Cc1cccc(N=c2oc3cc(O)ccc3cc2C(N)=O)c1 | 50* | 8 | 10 | -77 | 1 | -37
CCOC(=O)c1[nH]c(C)c(C(=O)Nc2cc(Cl)ccc2C)c1C | 66* | 52 | -50 | -24 | -13 | 72* | Full FLuc ctr=85*
CCCCN1CNC(=S)N(c2ccccc2OCC)C1 | -8 | -16 | 5 | -3 | -14 | .
Cc1cnccc1CNC(=O)CC1C(=O)NCCN1CC(C)(C)C (stereo unspecified) | 11 | -2 | 1 | 2 | 7 | .
O=C(Nc1ccccc1NC(=O)c1ccccc1Cl)c1ccccc1Cl | 17 | -20 | 3 | -3 | 3 | .
Cn1cc(CNCc2cn[nH]c2-c2ccc(F)cc2)c(-c2ccc3c(c2)OCCO3)n1 | 13 | -10 | -12 | -14 | . | .
CC(C)(C)c1csc(NC(=O)c2cccnc2)n1 | -29 | -8 | -2 | -51 | -5 | .
Cc1cc2c(cc(C(=O)OCC(=O)NCc3cccs3)n2C(C)C)o1 | 63* | 66 | -20 | 39 | 3 | 50* | Full FLuc ctr=77*
CCCCN(CC)CCCNC(=O)c1cc2c(=O)n(CC)c3ccccc3c2s1 | 79* | 9 | 39 | -321 | 9 | 60* | Full FLuc ctr=55*
COc1ccc(NC(=O)CSc2nc3c([nH]c4ccccc43)c(=O)n2C)c(OC)c1 | 60* | -8 | -28 | 36 | 15 | 20
O=C(c1ccc(F)cc1)C1CCN(C(=S)NCC2CCCO2)CC1 (stereo unspecified) | 27 | -6 | -2 | -8 | 1 | .
Cn1cnnc1Sc1ccc(/C=C/C(=O)c2ccc(O)cc2)cc1[N+](=O)[O-] | 51* | 71 | -31 | -111 | -3 | 38 | Full FLuc ctr=53*
Cc1ccsc1/C=N/NC(=O)c1cc(-c2ccncc2)nc2ccccc12 | 58* | 78* | -49 | 67* | 3 | 60* | Full FLuc ctr=58*
O=C(c1ccccc1SCc1ccccc1)N1CCOCC1 | 9 | 15 | 3 | 5 | -2 | .
CC1(C)CC(NC(=O)c2cc(Cl)ccc2Cl)CC(C)(C)N1 | 22 | -4 | -8 | -6 | -15 | .
CN(c1ccccc1)S(=O)(=O)c1cccc(NC(=O)c2cc(=O)c3ccccc3o2)c1 | 31 | 0 | 14 | 12 | 18 | .
CCOC(=O)c1c(C)[nH]c(C)c1S(=O)(=O)NCC(=O)Nc1ccccn1 | 11 | -12 | -16 | 1 | 1 | .
Cc1ccc(NC(=O)c2cnccn2)nc1 | 53* | -18 | -15 | -78 | -4 | -5
SMILES | Mdm2 MdmX PPI | CSC inhib | T cruzi repl | aSyn 5UTR inh | SKKanGAS inh | Mdm2 MdmX conf | others
O=C1C=C(c2ccc3ncccc3c2)C[C@@H](c2ccc(Cl)cc2)C1 | 54* | 57 | . | . | . | 46* | Full FLuc ctr=83*
CCN(C(=O)c1cc2c(=O)[nH]c3ccc(C)cc3c2s1)c1ccccc1C | 57* | 18 | 56* | 15 | -2 | -9
CCOc1ccccc1N1CCN(C(=O)c2c(Cl)cnn2C)CC1 | 8 | -3 | 11 | 1 | 9 | .
O=C(C1CCC(C(=O)N2CCc3ccccc32)CC1)N1CCc2ccccc21 (stereo unspecified) | 5 | 10 | 2 | 11 | 9 | .
CC(C)OCCCN1CC(=O)N2C(c3ccccc3)c3[nH]c4ccccc4c3C[C@H]2C1=O (stereo partly specified) | -18 | 5 | 3 | 13 | 4 | .
O=C(NCC1COc2ccccc2O1)c1ccc(NC(=O)C(c2ccccc2)c2ccccc2)cc1 (stereo unspecified) | 63* | 12 | 85* | -2 | 9 | 45* | Full FLuc ctr=55*
